Screening results from PubChem.
In the library only some 0.7% were active in any assay of this set; here they are far more common.
procasp7 counter = counter-screen for procaspase-3 activators: activators of human procaspase-7 | recombinant procaspase-7, Ac-DEVD-pNA absorbance 405 nm; D23A/D198A/D206A triple mutant, cannot self-cleave; scale: DMSO 0, 5 µM enzyme 100 | activation, % at 8.5 µM | 0.093% of 330,000 active;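 active = percent activation above the screen-wide mean plus 3 SD, cut at about 25% in these data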
Target sequence (P55210 whole entry D23A/D198A/D206A): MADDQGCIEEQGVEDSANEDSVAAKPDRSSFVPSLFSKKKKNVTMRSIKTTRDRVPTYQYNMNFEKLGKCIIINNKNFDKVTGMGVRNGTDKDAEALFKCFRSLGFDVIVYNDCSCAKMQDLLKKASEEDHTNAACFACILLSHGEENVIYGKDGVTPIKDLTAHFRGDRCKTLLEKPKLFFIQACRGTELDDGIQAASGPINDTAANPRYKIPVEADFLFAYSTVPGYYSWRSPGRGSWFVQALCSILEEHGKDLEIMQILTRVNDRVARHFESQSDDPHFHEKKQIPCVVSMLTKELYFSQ
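Assay system: Uncleavable procaspase-7 mutant enzyme / Input: 2 µM procaspase-7 mutant as dispensed / Dosing: single nominal 8.5 µM compound dose, 0.8% DMSO final / Timing: 1 h enzyme–compound preincubation and 2 h substrate reaction, both 25 °C / Detection: p-Nitroaniline absorbance at 405 nm, read at 0 and 120 min / Replication: singlicate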
FXN GAA850 act = increases GAA850 frataxin promoter reporter activity | HEK293 lucGAA850 FXN promoter luciferase reporter, 24 h; percent of 10 µM SAHA response | activation, % at 6 µM | 0.56% of 360,000 active;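 active = activation above the average of all compounds screened plus 3 SD, cutoff fixed separately per campaign, cut at about 7.5% in these data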;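 also: 0% = DMSO wells and 100% = 10 µM SAHA wells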
procasp3 activ = activates human procaspase-3. recombinant procaspase-3 D3A, Ac-DEVD-pNA absorbance 405 nm. activation, % at 8.5 µM. 0.11% of 330,000 active;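 active = activation above the mean of all tested compounds plus 3 SD, cut at about 21% in these data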;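 also: 0% = DMSO alone and 100% = DMSO wells spiked with extra 5 µM PC-3 D3A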
Target sequence (P42574 whole entry D9A/D28A/D175A): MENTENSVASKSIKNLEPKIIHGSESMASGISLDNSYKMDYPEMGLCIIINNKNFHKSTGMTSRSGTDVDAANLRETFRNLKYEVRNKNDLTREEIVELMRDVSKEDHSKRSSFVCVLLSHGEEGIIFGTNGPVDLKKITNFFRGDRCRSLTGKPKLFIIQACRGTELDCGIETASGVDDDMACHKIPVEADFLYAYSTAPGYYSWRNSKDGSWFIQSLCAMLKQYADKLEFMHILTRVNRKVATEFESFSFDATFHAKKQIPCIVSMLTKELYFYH
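Evaluation: percent activation relative to control range; Material: Procaspase-3 D3A mutant, all three cleavage aspartates alanine; Compound: single dose, 8.5 µM nominal compound, 0.8% DMSO; Replication: one well per compound; Signal: absorbance at 405 nm, 0 and 120 min; Schedule: 1 h preincubation plus 2 h reaction at 25 °C.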
PC3 D3A act = counter-screen for dual procaspase-3/7 activators: human procaspase-3 activation. shares compounds with procasp7 counter. recombinant PC-3 D3A, Ac-DEVD-pNA absorbance 405 nm; aspartates 9, 28, 175 changed to alanine; 100% = enzyme control. activation, % at 8.5 µM. 290 tested, under 10 active;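 active = mean percent activation across triplicates above a set limit taken from the earlier primary procaspase-3 screen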;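 also: 0% = DMSO wells and 100% = DMSO wells with 5 µM added PC-3 D3A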
Procasp7 act = procaspase-7 (human) activation, dual activator confirmation | recombinant procaspase-7, Ac-DEVD-pNA absorbance 405 nm; D23A/D198A/D206A mutant that cannot self-cleave | activation, % at 8.5 µM | AID 493115 | shares compounds with procasp7 counter | 290 tested, under 10 active;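 active = mean activation above a set limit carried over from the earlier primary screen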;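 also: 0% = DMSO only and 100% = DMSO with added 5 µM PC-7 enzyme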
Active calls of the source: *; nt = not tested or not shown.

SMILES	procasp7 counter	FXN GAA850 act	procasp3 activ	PC3 D3A act	Procasp7 act
CC(=O)Nc1ccc(C2=NN(c3ccccc3)C(c3ccccc3)C2)cc1 (stereo unspecified)	46*	-1	218*	-28	-36
COc1ccc2sc(-c3ccc(N(C)C)cc3)c(C#CC(C)(C)O)c2c1	70*	6	49*	-30	-36
COc1ccc(-c2cc(C(=O)OC3CCOC3=O)c3ccccc3n2)cc1OC (stereo unspecified)	28*	1	27*	15	10
CC1CCC(NC(=O)c2cccc(S(=O)(=O)NCc3ccccc3)c2)CC1 (stereo unspecified)	9	0	-1	nt	nt
CCOc1ccc(N/C=C/C(=O)c2ccc(OC)c(OC)c2)cc1	4	5	-1	nt	nt
COc1cc2c(cc1OC)C(C)N(C(=O)c1cc3c(s1)-c1c(C)cccc1OC3)CC2 (stereo unspecified)	22	0	9	nt	nt
Cc1cc(C)cc(-n2c(SCC(=O)NCc3ccco3)nc3ccccc3c2=O)c1	2	7	-4	nt	nt
Cc1cccc(Nc2nc(C)cc(C)c2C#N)c1	1	1	-1	nt	nt
CCCn1c(=N)c(S(=O)(=O)c2ccccc2)cc2c(=O)n3ccccc3nc21	42*	3	-26	-30	-33
CCN(CC)c1ccc(/C=N/NC(=O)c2nnn(-c3nonc3N)c2C(C)C)c(O)c1	44*	-10	59*	-30	-35
CSc1nc2sc3c(c2c(=O)n1C)CCC(C)C3 (stereo unspecified)	0	2	12	nt	nt
N#C/C(=C\c1ccco1)c1nc2ccccc2s1	-13	6	4	nt	nt
Cc1nonc1NC(=O)CSc1nnnn1-c1ccccc1	-1	2	2	nt	nt
CCCN(CC(=O)Nc1ccc(Cl)cc1Cl)C(=O)/C=C/c1cc(OC)ccc1OC	37*	0	13	-8	-7
O=c1oc2ccc3ccccc3c2cc1-c1nc2ccccc2o1	28*	-1	-2	-30	-35
C=CCC[C@@H](Cc1ccc(F)cc1)C(=O)OC[C@@H](Cc1ccccc1)NC(=O)[C@H](CC=C)CC(=O)NCCO	1	-2	7	nt	nt
CCOc1ccc(NC(=S)NC(=O)c2cccnc2)c([N+](=O)[O-])c1	-12	2	-3	nt	nt
N#Cc1cc2c(nc1SCc1nc3ccccc3[nH]1)CCC2	-6	nt	1	nt	nt
CCOC(=O)c1sc2c(c1C)C(c1cccs1)C1=C(CCCC1=O)N2 (stereo unspecified)	40*	0	23*	-29	-35
O=[N+]([O-])c1ccccc1OCCNCc1ccccc1	-8	0	6	nt	nt
O=c1oc2cc(O)ccc2c2oc3cc(O)ccc3c12	26*	3	-1	-28	-36
Cc1ccc([C@H]2C[C@H](n3cc(-c4ccc(F)cc4)nn3)[C@@H](O)CN2CC2CCCCC2)cc1	nt	0	nt	nt	nt
CCN(CC)c1ccc(-c2nn3c(-c4ccccc4OC)nnc3s2)cc1	33*	7	-1	-31	-36
COc1c(F)c(F)c(C(=O)Nc2ccccc2N2CCN(C(C)=O)CC2)c(F)c1F	14	-1	5	nt	nt
CC(=O)c1ccc(N(C(=O)Cc2c[nH]c3ccccc23)C(C(=O)NC2CCCCC2)c2cccs2)cc1 (stereo unspecified)	5	-5	3	nt	nt
SMILES	procasp7 counter	FXN GAA850 act	procasp3 activ	PC3 D3A act	Procasp7 act
O=C(Nc1ccc(Cc2ccncc2)cc1)C1CCC(N2C(=O)C3C4C=CC(C5CC45)C3C2=O)CC1 (stereo unspecified)	30*	-1	-6	2	27*
COc1ccc(Cl)cc1N1C(=O)/C(=C/c2sccc2C)N=C1SCC(=O)NC1CC1	nt	-5	nt	nt	nt
Cc1c(NC(=O)COC(=O)c2ncc(Cl)c(Cl)c2Cl)c(=O)n(-c2ccccc2)n1C	4	-1	-6	nt	nt
CCN(C[C@H]1N[C@@](C)(C(=O)OC)[C@H]2C(=O)N(Cc3ccccc3)C(=O)[C@@H]12)S(=O)(=O)c1ccc(OC)cc1	-12	4	9	nt	nt
COc1ccc(S(=O)(=O)N2CCN(C(=O)COc3ccc(C)c(C)c3)CC2)cc1OC	39*	1	-2	1	-2
Cc1nc2nc(-c3ccccc3)nn2c(C)c1Cl	-8	6	2	nt	nt
CCc1ccc(C2C3=C(CC(C)(C)CC3=O)Nc3c2c(=O)[nH]c2nc(C)nn32)cc1 (stereo unspecified)	8	-2	-5	nt	nt
COc1ccc(C2C3=C(CC(C)(C)CC3=O)Nc3c2c(=O)[nH]c(=O)n3Cc2ccccc2)cc1 (stereo unspecified)	29*	-3	12	-30	-34
O=[N+]([O-])c1ccc(CSCc2ccc([N+](=O)[O-])cc2)cc1	nt	-1	nt	nt	nt
Cc1nnc(NC(=O)c2c(-c3ccccc3)noc2C)s1	26*	-3	5	1	-1
O=c1[nH]c(N/N=C\c2ccc3c(c2)OCO3)nc2ccccc12	28*	1	24*	1	-3
C=CCOC(=O)C1=C(C)NC(SCC)=C(C#N)C1c1ccc(Cl)cc1 (stereo unspecified)	26*	-7	18	5	6
Cc1ccc(S(=O)(=O)Nc2ccc3c(c2)CC(=O)N([C@H](C)CO)C[C@@H](C)[C@H](CN(C)S(=O)(=O)c2ccccc2)O3)cc1	-2	0	0	nt	nt
O=C(CCn1c(=O)c2sccc2n(CC(=O)NCc2ccco2)c1=O)NCc1ccccc1	1	-2	-2	nt	nt
O=C(CSc1ccccc1F)NCC(c1ccco1)N1CCCCC1 (stereo unspecified)	nt	-1	nt	nt	nt
Cc1c(CC(=O)N2CCN(C(=O)C3COc4ccccc4O3)CC2)c(=O)oc2c(C)c(O)ccc12 (stereo unspecified)	26*	0	27*	-29	-35
O=C(O)CN1CCNCCN(CC(=O)O)CCNCC1	nt	-1	nt	nt	nt
CC(=O)Nc1ccc(C2CC(c3ccc(Cl)cc3)=NN2c2ccccc2)cc1 (stereo unspecified)	136*	4	163*	-28	-34
Cc1ncccc1C(=O)N1CCCC(C(=O)c2ccc3c4c(cccc24)CC3)C1 (stereo unspecified)	1	5	1	nt	nt
COC(=O)/C=C/CC(C)OS(N)(=O)=O (stereo unspecified)	-4	2	1	nt	nt
O=c1[nH]c(N/N=C/c2ccccc2)nc2ccccc12	38*	6	32*	-28	-28
CCOc1ccc(NC(=O)CN(C)C(=O)c2ccc(=O)[nH]c2)cc1OCC	nt	-1	nt	nt	nt
COC(=O)[C@]1(C)N[C@H](CN(C)C(=O)NC(C)C)[C@@H]2C(=O)N(Cc3ccccc3)C(=O)[C@@H]21	4	-2	0	nt	nt
Cc1cccc(C2=NN(c3ccc(Br)cc3)[C@@H](C(=O)N3CCOC3=O)[C@@H]2c2ccc(F)cc2)c1	26*	-1	35*	-29	-35
CC(C)(C)c1nc(-c2ccccc2)nc2c1OCCC2	-1	0	5	nt	nt
CC(C)N(C(=O)CSc1ccc(S(=O)(=O)N2CCCCC2)cn1)C(C)C	1	2	0	nt	nt
Cc1ccc(OCC(=O)OC(C)C(=O)NC2CCCCC2C)cc1C (stereo unspecified)	-10	2	9	nt	nt
Cc1ccccc1Nc1nc(N)nc(CSc2nc3ccccc3s2)n1	-3	4	5	nt	nt
